The species entered for experiment [1] is Homo sapiens. The experiment can be described thus: Selectivity for COX2 over COX1. In short, it runs like this:
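Ratio of COX-1 to COX-2 IC50s, each taken from PGE2 production in CHO cells transfected with COX-1 or with COX-2. Cells were seeded and, 18 h later, given fresh Ham's F12 with 10% fetal calf serum with or without compound. After 10 min they were stimulated with arachidonic acid, then for 10 min with calcium ionophore A 23187. Intracellular PGE2 was read by enzyme immunoassay, n = 2.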

Experiment [2] deals with Prostaglandin G/H synthase 1 (Homo sapiens, UniProt P23219). The experiment is described as follows: Inhibition of COX1 expressed in CHO cells assessed as inhibition of arachidonic acid-stimulated PGE2 production by enzyme immunoassay. It counts as functional, cell-based.
Prostaglandin G/H synthase 1, sequence (P23219 whole entry): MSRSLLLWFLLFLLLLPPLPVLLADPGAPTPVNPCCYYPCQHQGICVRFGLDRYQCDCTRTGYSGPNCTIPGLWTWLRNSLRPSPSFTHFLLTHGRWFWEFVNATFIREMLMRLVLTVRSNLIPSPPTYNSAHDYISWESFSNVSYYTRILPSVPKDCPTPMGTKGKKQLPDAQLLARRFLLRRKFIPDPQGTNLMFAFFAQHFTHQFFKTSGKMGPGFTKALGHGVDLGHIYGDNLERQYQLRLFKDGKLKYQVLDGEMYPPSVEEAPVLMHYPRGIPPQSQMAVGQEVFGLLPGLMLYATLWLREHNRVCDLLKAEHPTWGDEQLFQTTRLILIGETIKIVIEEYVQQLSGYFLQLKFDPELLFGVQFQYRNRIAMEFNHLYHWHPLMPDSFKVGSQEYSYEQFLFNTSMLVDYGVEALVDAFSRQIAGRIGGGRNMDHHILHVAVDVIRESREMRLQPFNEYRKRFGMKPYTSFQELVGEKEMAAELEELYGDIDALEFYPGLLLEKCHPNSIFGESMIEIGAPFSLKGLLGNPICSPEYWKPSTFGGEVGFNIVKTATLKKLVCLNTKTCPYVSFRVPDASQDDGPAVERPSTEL
Experiment [3] has as its target T1, Polyunsaturated fatty acid 5-lipoxygenase (Homo sapiens, UniProt P09917).
T1 sequence (P09917 whole entry): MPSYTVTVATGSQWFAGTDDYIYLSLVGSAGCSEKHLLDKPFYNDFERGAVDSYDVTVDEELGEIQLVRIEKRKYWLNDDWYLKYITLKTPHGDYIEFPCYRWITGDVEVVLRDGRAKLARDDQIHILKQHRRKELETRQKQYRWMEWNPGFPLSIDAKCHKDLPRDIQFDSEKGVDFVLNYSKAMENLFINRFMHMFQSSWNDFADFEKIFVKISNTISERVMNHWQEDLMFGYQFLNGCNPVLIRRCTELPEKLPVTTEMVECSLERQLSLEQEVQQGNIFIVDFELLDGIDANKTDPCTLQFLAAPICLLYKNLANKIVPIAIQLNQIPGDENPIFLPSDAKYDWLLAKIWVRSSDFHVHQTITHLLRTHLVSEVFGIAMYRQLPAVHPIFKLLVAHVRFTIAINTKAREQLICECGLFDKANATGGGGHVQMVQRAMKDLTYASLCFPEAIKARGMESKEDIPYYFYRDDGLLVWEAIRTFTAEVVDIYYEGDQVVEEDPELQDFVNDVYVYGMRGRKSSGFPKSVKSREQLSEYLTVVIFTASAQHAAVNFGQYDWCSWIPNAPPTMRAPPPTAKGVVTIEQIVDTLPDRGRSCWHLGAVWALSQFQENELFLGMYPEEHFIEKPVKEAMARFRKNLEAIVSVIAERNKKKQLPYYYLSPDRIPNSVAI
The experiment can be described thus: Inhibition of 5LOX in human whole blood assessed as inhibition of calcium ionophore A 23187-stimulated 5HETE production by HPLC analysis. It counts as functional, tissue-based. In short, it runs like this:
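Heparinized human whole blood, 1 mL aliquots, preincubated 15 min at 37 °C with compound or DMSO vehicle; then stimulated with 40 μM A 23187 for 15 min at 37 °C. 5-HETE extracted into ethyl acetate, then HPLC on a C18 column, methanol/water/acetic acid 80:20:0.08, pH 6.0, UV at 234 nm. IC50 from n = 2.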

Experiment [4] has as its target T2, Prostaglandin G/H synthase 2 (Homo sapiens, UniProt P35354).
T2 sequence (P35354 whole entry): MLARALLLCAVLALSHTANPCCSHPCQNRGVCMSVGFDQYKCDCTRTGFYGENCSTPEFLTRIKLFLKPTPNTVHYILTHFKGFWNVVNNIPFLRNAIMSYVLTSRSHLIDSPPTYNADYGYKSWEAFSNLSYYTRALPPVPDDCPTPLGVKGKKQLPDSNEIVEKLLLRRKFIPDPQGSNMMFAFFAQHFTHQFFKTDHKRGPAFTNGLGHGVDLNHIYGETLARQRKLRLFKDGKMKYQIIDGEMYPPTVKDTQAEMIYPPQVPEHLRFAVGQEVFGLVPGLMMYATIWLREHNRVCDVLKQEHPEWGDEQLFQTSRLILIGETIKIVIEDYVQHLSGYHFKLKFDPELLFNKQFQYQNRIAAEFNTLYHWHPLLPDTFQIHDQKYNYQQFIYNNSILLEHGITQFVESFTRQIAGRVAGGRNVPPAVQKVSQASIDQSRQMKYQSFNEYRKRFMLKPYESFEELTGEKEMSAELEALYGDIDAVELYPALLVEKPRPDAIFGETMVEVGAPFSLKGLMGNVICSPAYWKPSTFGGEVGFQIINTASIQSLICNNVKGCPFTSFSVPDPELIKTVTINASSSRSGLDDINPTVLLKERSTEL
The experiment can be described thus: Inhibition of COX2 expressed in CHO cells assessed as inhibition of arachidonic acid-stimulated PGE2 production by enzyme immunoassay.

Experiment [5] relates to LNCaP. The experiment can be described thus: Cell cycle arrest in human LNCaP cells by accumulation at G1 phase at 10 uM after 72 hrs by FACS flow cytometry. It counts as functional. The essentials: (§1)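 LNCaP or PC 3 cells seeded in 6-well plates, synchronized 24 h in serum-free medium, treated 72 h with varying compound concentrations; trypsinized cells pooled with supernatants, pelleted, fixed in cold ethanol overnight at 4 °C, then 30 min in PBS with RNase and propidium iodide. FACScan flow cytometry quantified sub-G1 (sub-diploid), G1, S and G2-M fractions as percent of cells.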

Experiment [6] has as its system LNCaP. The experiment can be described thus: Antiproliferative activity against androgen-sensitive human LNCaP cells at 100 uM after 72 hrs by MTT test. It counts as functional. In short, it runs like this:
(§2)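 Prostate carcinoma cells kept at 37 °C, 5% CO2 in RPMI 1640 with 10% fetal calf serum; seeded 1.8 × 10⁴ (PC 3) or 5.0 × 10⁴ (LNCaP) cells/well, grown 3 days, serum-starved 24 h for synchronization, then exposed 72 h to compounds in medium (<0.1% DMSO); growth read by colorimetric MTT. Mean of at least four independent determinations; single-dose lines at 100 μM.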
A general note: Tetrazolium dyes change colour on reduction, which living cells bring about.

For experiment [7], the system named is LNCaP. The experiment can be described thus: Cell cycle arrest in human LNCaP cells by accumulation at G2M phase at 10 uM after 72 hrs by FACS flow cytometry. The experiment is classed as functional. In short, it runs like this:
as §1

In experiment [8] the test system is LNCaP. The experiment is described as follows: Cell cycle arrest in human LNCaP cells by accumulation at S phase at 10 uM after 72 hrs by FACS flow cytometry. It counts as functional. The essentials: as §1
A general note: Flow cytometry measures light scatter and fluorescence of single cells or particles in a stream.

Experiment [9] concerns PC-3. The experiment is described as follows: Antiproliferative activity against androgen-independent human PC3 cells at 100 uM after 72 hrs by MTT test. The experiment is classed as functional. In short, it runs like this:
as §2

For experiment [10], the system named is LNCaP. The experiment can be described thus: Cell cycle arrest in human LNCaP cells by accumulation at subG1 phase at 10 uM after 72 hrs by FACS flow cytometry. The experiment is classed as functional. In short, it runs like this:
as §1

Experiment [11] concerns PC-3. The experiment can be described thus: Antiproliferative activity against androgen-independent human PC3 cells after 72 hrs by MTT test. The experiment is classed as functional, cell-based. The settings on record: PC-3, 72 h. In short, it runs like this:
as §2

Take `COc1cc(OC)cc(OCc2cc(-c3ccccc3)n(-c3ccc(S(C)(=O)=O)cc3)n2)c1`: the Selectivity ratio in [1] was determined as 29. Moreover, the results for the IC50 in experiment [2], in experiment [3] and in experiment [4] were 25.1 µM, above 10000 nM and 870 nM, respectively.

For `COc1cc(F)cc(OCc2cc(-c3ccccc3)n(-c3ccc(S(C)(=O)=O)cc3)n2)c1`, the Selectivity ratio in experiment [1] was found to be 142. Besides, the figures for the IC50 in experiment [2], in experiment [3] and in [4] were 44.3 µM, above 10000 nM and 310 nM, respectively.

For the molecule `COc1ccc(OCc2cc(-c3ccccc3)n(-c3ccc(S(C)(=O)=O)cc3)n2)cc1OC`, the Selectivity ratio in experiment [1] was above 142. For the same molecule, the values for the IC50 in experiment [2], in experiment [3] and in experiment [4] were above 100 µM, above 10000 nM and 700 nM, respectively.

With `COc1cc(OCc2cc(-c3ccccc3)n(-c3ccc(S(C)(=O)=O)cc3)n2)cc(OC)c1OC`, the Selectivity ratio in [1] is 78. For the same molecule, the IC50 (in general, the concentration that gives 50% inhibition) in experiment [2] is 17.6 µM; in experiment [3] it was above 10000 nM; in experiment [4] it was 220 nM.

`COC1(c2cc(F)cc(OCc3ccc4c(ccc(=O)n4C)c3)c2)CCOCC1` [ZD-2138]: the IC50 in experiment [2] is above 100 µM; in experiment [3], 83 nM; in experiment [4], above 100000 nM.

For `CS(=O)(=O)c1ccc(-n2nc(COc3ccc4c(c3)OCO4)cc2-c2ccccc2)cc1`, the Selectivity ratio in experiment [1] came out at 35. Moreover, the IC50 in experiment [2] was 15.8 µM; in [3] it was above 10000 nM; in experiment [4] it was 450 nM.

`CCOc1cccc(OCc2cc(-c3ccccc3)n(-c3ccc(S(C)(=O)=O)cc3)n2)c1`: in experiment [1], the Selectivity ratio was above 112. Also, the IC50 in experiment [2] was above 100 µM; in experiment [3], above 10000 nM; in experiment [4], 900 nM.

As for `COC1(c2cc(F)cc(OCc3cc(-c4ccccc4)n(-c4ccc(OC(F)(F)F)cc4)n3)c2)CCOCC1`, the Activity in [5] worked out at 74.7%; in experiment [6] it was 0%; in experiment [7], 11%; in [8], 10.6%; in [9], 0%; in experiment [10], 3.6%. For the same molecule, the IC50 came out at 850 nM in [3] and 820 nM in [4].

Turning to `CS(=O)(=O)c1ccc(-n2nc(COc3cccc(N4CCOCC4)c3)cc2-c2ccccc2)cc1`, in experiment [1], the Selectivity ratio turned out to be 41. Also, the IC50 in [2] was 38.1 µM; in experiment [3], above 10000 nM; in experiment [4], 920 nM.

Consider `COc1ccc(-n2nc(COc3cc(F)cc(C4(OC)CCOCC4)c3)cc2-c2ccccc2)cc1`, for which the Activity in [5] stood at 69%; in experiment [7], 17%; in [8], 11.4%; in experiment [10], 2.8%. Also, the Selectivity ratio in [1] is below 1. Further, the IC50 in experiment [2] amounted to 0.036 µM; in experiment [3], 770 nM; in experiment [4], 300 nM.

With `COC1(c2cc(F)cc(OCc3cc(-c4ccccc4)n(-c4ccccc4)n3)c2)CCOCC1`, the Activity stood at 72.9% in experiment [5]; 0% in experiment [6]; 13.9% in experiment [7]; 10.6% in experiment [8]; 0% in experiment [9]; 3% in experiment [10]. For the same molecule, in experiment [1], the Selectivity ratio stood at 12. For the same molecule, the IC50 in experiment [2] was determined as 7.14 µM; in experiment [3], 570 nM; in experiment [4] it was 610 nM.

As for `COC1(c2cc(F)cc(OCc3cc(-c4ccccc4)n(-c4ccc(Cl)cc4)n3)c2)CCOCC1`, the Activity stood at 75.5% in experiment [5]; 0% in [6]; 11.1% in experiment [7]; 11.1% in [8]; 0% in experiment [9]; 2.5% in experiment [10]. In experiment [1], the Selectivity ratio was 2. The IC50 in experiment [2] worked out at 1.81 µM; in experiment [3] it was 830 nM; in experiment [4], 930 nM.

For the molecule `COC1(c2cc(F)cc(OCc3cc(-c4ccccc4)n(-c4ccc(Cl)c(Cl)c4)n3)c2)CCOCC1`, the Activity in experiment [5] was 68.2%; in [6] it was 32%; in experiment [7], 15.5%; in [8], 11.5%; in [9], 21%; in experiment [10] it was 4.6%. The IC50 in [3] turned out to be 800 nM; in [4], 700 nM.

As to `CS(=O)(=O)c1ccc(-n2nc(COc3cccc([N+](=O)[O-])c3)cc2-c2ccccc2)cc1`, the Selectivity ratio in [1] is above 134. The IC50 in experiment [2] was above 100 µM; in experiment [3], above 10000 nM; in [4], 740 nM.

In the case of `COC1(c2cc(F)cc(OCc3cc(-c4ccccc4)n(-c4ccc(C)c(C)c4)n3)c2)CCOCC1`, the Activity in experiment [5] came out at 69.5%; in experiment [6], 26%; in experiment [7], 15%; in experiment [8], 11.5%; in experiment [10], 3.9%. In addition, the IC50 in experiment [11] stood at 55 µM; in experiment [3], 760 nM; in experiment [4], 410 nM.

On to `CS(=O)(=O)c1ccc(-n2nc(COc3cc(F)cc(C#N)c3)cc2-c2ccccc2)cc1`, for which the Selectivity ratio in experiment [1] is 176. The IC50 in experiment [2] was 99.6 µM; in [3] it was above 10000 nM; in experiment [4] it was 570 nM.

As for `COC1(c2cc(F)cc(OCc3cc(-c4ccccc4)n(-c4ccc(C)cc4)n3)c2)CCOCC1`, the Activity in experiment [5] is reported as 71.3%; in experiment [6], 18%; in experiment [7] it was 14.6%; in [8], 10.7%; in [9], 0%; in experiment [10] it was 3.5%. Moreover, the Selectivity ratio in experiment [1] came out at 1. The IC50 stood at 1.56 µM in experiment [2], 720 nM in experiment [3] and 930 nM in experiment [4].

On to `COC1(c2cc(F)cc(OCc3cc(-c4ccccc4)n(-c4ccc(F)cc4)n3)c2)CCOCC1`, for which the Activity in [5] was found to be 71.3%; in experiment [6], 3%; in experiment [7] it was 15.3%; in experiment [8], 9.7%; in experiment [9] it was 7%; in experiment [10] it was 4%. Besides, the Selectivity ratio in [1] was 1. Also, the IC50 in [2] is 1.13 µM; in [3], 480 nM; in [4] it was 960 nM.

For the origin of these results see ChEMBL document CHEMBL1149247, “New COX-2/5-LOX inhibitors: apoptosis-inducing agents potentially useful in prostate cancer chemotherapy” (J Med Chem, 2004).
